From ChEMBL document CHEMBL2146400, “Antiophidic solanidane steroidal alkaloids from Solanum campaniforme” (J Nat Prod, 2011)
Active and inactive are the calls of the source.

Assays:
[1] = test system: Bothrops pauloensis; test: Antiophidic activity against Bothropoides pauloensis venom-induced myotoxicity in Swiss mouse assessed as creatine kinase level at 50 ug preincubated with venom for 30 mins before venom injection measured 2 to 48 hrs post dose; type: functional
In short: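 Injected mixture was 50 μg venom with 50 μg alkaloid in 50 μL 1% DMSO–PBS (pH 7.2), preincubated 30 min at 37 °C; vehicle controls. Retro-orbital blood was taken at 2, 4, 8, 24 and 48 h. Plasma creatine kinase was measured by UV kit, in U/L (1 U = 1 μmol NADH/min at 37 °C). Mean ± SEM.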

[2] = test system: HCT-8; test: Antiproliferative activity against human HCT8 cells; type: functional, cell-based
[3] = test system: Bothrops pauloensis; test: Antihemorrhagic activity against Bothropoides pauloensis venom-induced hemorrhage in Swiss mouse assessed as reduction in intensity of hemorrhage area at 50 ug preincubated with venom for 30 mins before venom injection measured 2 hrs post dose; type: functional
In short: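 Venom (50 μg) was premixed with 50 μg alkaloid in 50 μL 1% DMSO–PBS, pH 7.2, and held 30 min at 37 °C before injection. At 2 h, five mice were killed and the inner dorsal skin was imaged. Intensity I = A × (N − H): A is area in mm2, N and H are mean colour intensity of normal and hemorrhagic skin. ANOVA/Dunnett.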

[4] = target: T1, Basic phospholipase A2 homolog BnSP-7 (Bothropoides pauloensis) (UniProt Q9IAT9); test: Inhibition of Phospholipase A2 Asp49 in Bothropoides pauloensis at 1:1 venom to drug ratio incubated up to 40 mins using 4N3OBA substrate by multiwell plate reader method; details: Bothrops pauloensis
T1 sequence (whole entry): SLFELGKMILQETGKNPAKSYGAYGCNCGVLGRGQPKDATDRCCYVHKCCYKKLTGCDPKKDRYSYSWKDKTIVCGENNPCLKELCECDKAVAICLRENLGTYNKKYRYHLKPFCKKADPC
In short: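 Whole venom (1 mg/mL), alone or preincubated 1:1 (w:w) with compound, was added to Tris-HCl 0.1 M, Ca2+ 0.01 M, pH 8.0, with 4-nitro-3-octanoyloxybenzoic acid substrate. Mixture was kept at 37 °C up to 40 min, reading A425 every 5 min. V0 came from the absorbance increase after 20 min.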

[5] = test system: SF-295; test: Antiproliferative activity against human SF295 cells; type: functional, cell-based
[6] = test system: MDA-MB-435; test: Antiproliferative activity against human MDA-MB-435 cells; type: functional, cell-based
[7] = test system: Bothrops pauloensis; test: Antihemorrhagic activity against Bothropoides pauloensis venom-induced hemorrhage in Swiss mouse assessed as decrease in hemorrhagic area at 50 ug preincubated with venom for 30 mins before venom injection measured 2 hrs post dose; type: functional
In short: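 Mice received 50 μL of 1% DMSO–PBS (pH 7.2) holding 50 μg B. pauloensis venom plus 50 μg alkaloid, preincubated 30 min at 37 °C. Vehicle-only negative controls. Five animals were killed at 2 h, and the inner dorsal skin was photographed. Hemorrhagic area was measured in mm2. Mean ± SEM, ANOVA with Dunnett's test.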

[8] = test system: HL-60; test: Antiproliferative activity against human HL60 cells; type: functional, cell-based
[9] = Fntinecrotizing activity against Bothropoides pauloensis venom-induced hemorrhage in Swiss mouse assessed as reduction in skin necrotic regions at 50 ug preincubated with venom for 30 mins before venom injection measured 2 hrs post dose; type: ADME, tissue-based, Skin of body; details: bothrops pauloensis, in vivo

C[C@H]1C[C@H]2O[C@]23[C@@H](C)[C@H]2[C@H](C[C@H]4[C@@H]5CCC6=CC(=O)C=C[C@]6(C)C5=CC[C@]24C)N3C1
active: Activity [1] | Activity [3] | Activity [7]
inactive: Activity [2] | inhibition [4] | Activity [5] | Activity [6] | Activity [8]
Active: Activity [9]

C[C@H]1C[C@H]2O[C@]23[C@@H](C)[C@H]2[C@H](C[C@H]4[C@@H]5CCC6=CC(=O)C=C[C@]6(C)[C@H]5CC[C@]24C)N3C1 (relative stereo)
inactive: Activity [2] | inhibition [4] | Activity [5] | Activity [6] | Activity [8]
active: Activity [1] | Activity [3] | Activity [7]
Active: Activity [9]

Cc1ccc(O)cc1CC[C@@H]1[C@@H](O)CC[C@]2(C)[C@@H]3[C@H](C[C@@H]12)N1C[C@@H](C)C[C@H]2O[C@]21[C@H]3C (relative stereo)
active: Activity [1]
inactive: Activity [2] | inhibition [4] | Activity [5] | Activity [6] | Activity [8]
